Assay results published in ChEMBL document CHEMBL1134616, “Novel 7-oxyiminomethyl derivatives of camptothecin with potent in vitro and in vivo antitumor activity” (J Med Chem, 2001).

Columns and labels:
[1] = Cytotoxicity against human non-small-cell lung carcinoma cell line H460 (NSCLC-H460); assay type: functional, cell-based
Summary of the method: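 Logarithmically growing cells were seeded in duplicate, exposed to drug for 1 h starting 24 h after seeding, and counted by Coulter counter 72 h after exposure. Drug was dissolved in DMSO before dilution. The IC50 is the concentration giving a 50% decrease in growth relative to untreated control.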

[2] = Complete response in mice bearing lung carcinoma LX-1 at a oral dose of 15 mg/kg; assay type: functional, Mus musculus
Summary of the method: (§1)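 Nude athymic CD1 mice, 8–10 weeks old, carrying serially passaged human lung tumor fragments implanted s.c. in both flanks. Oral dosing in 10 mL/kg on a q4dx4 schedule, begun once tumors were visible but not yet measurable. Complete response means no detectable tumor for at least 10 days after the end of treatment.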

[3] = No. of dead mice/ total No. of mice bearing lung carcinoma LX-1 at a oral dose of 15 mg/kg; assay type: ADME, organism-based; set-up: dose 15 mg/kg, route oral; conditions: mouse, in vivo
Summary of the method: (§2)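 Human lung tumor s.c. xenografts (fragments, both flanks) in nude athymic CD1 mice aged 8–10 weeks. Oral q4dx4 dosing at 10 mL/kg, begun when tumors were visible but not measurable. Toxicity is recorded as the number of dead mice over the total number of treated mice.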

[4] = tested on: NCI-H460; test: Complete response in CD1 mice with human Non-Small-Cell tumor at a oral dose of 15 mg/kg after treatment with compound; assay type: functional
Summary of the method: (§3)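 Nude athymic CD1 mice, 8–10 weeks old, bearing s.c. human lung tumor xenografts (tumor fragments implanted in both flanks). Oral dosing on a q4dx4 schedule at 10 mL/kg, starting when tumors were visible but not measurable. A complete response was scored as no evidence of tumor for at least 10 days after the end of treatment.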

[5] = Percentage of body weight loss CD1 mice with human Non-Small-Cell tumor xenograft at a oral dose of 9 mg/kg; assay type: functional; conditions: dose 15 mg/kg, in the assay text read “oral dose of 15 mg/kg” for “oral dose of 9 mg/kg”
Summary of the method: (§4)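 Nude athymic CD1 mice, 8–10 weeks old, bearing s.c. human lung tumor xenografts in both flanks. Given oral drug in 10 mL/kg on a q4dx4 schedule, beginning when tumors were visible but not measurable. Read-out is percent body weight loss after drug treatment.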

[6] = tested on: NCI-H460; test: No. of dead mice/ total no of mice with human Non-Small-Cell tumor xenograft at a oral dose of 5 mg/kg; assay type: ADME, organism-based; set-up: dose 5 mg/kg, route oral; conditions: in vivo; summary of the method: as §2
[7] = tested on: NCI-H460; test: Log 10 cell kill induced in mice with human Non-Small-Cell tumor xenograft at a oral dose of 5 mg/kg; assay type: functional
Summary of the method: (§5)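 Nude athymic CD1 mice, 8–10 weeks, carrying s.c. human lung tumor fragments in both flanks. Given per os on a q4dx4 schedule at 10 mL/kg, starting when tumors were visible but not measurable. Volume = d²×D/2. Log10 cell kill = T−C/3.32 × tumor doubling time, where T and C are the days for treated and control tumors to reach a mean volume of 1000 mm³.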

[8] = tested on: NCI-H460; test: Percentage of body weight loss in CD1 mice with human Non-Small-Cell tumor xenograft at a oral dose of 5 mg/kg; assay type: functional; summary of the method: as §4
[9] = tested on: NCI-H460; test: Complete response in CD1 mice with human Non-Small-Cell tumor at a oral dose of 9 mg/kg after treatment with compound; assay type: functional; summary of the method: as §3
[10] = tested on: NCI-H460; test: Complete response in CD1 mice with human Non-Small-Cell tumor at a oral dose of 5 mg/kg after treatment with compound; assay type: functional; summary of the method: as §1
[11] = tested on: NCI-H460; test: Complete response CD1 mice with human Non-Small-Cell tumor xenograft at a oral dose of 15 mg/kg; assay type: functional; summary of the method: as §1
[12] = Percentage of body weight loss in mice bearing lung carcinoma LX-1 at a oral dose of 15 mg/kg; assay type: functional, Mus musculus; summary of the method: as §4
[13] = tested on: NCI-H460; test: Complete response in CD1 mice with human Non-Small-Cell tumor xenograft at a oral dose of 9 mg/kg; assay type: functional; summary of the method: as §1
[14] = tested on: NCI-H460; test: Percentage inhibition of tumor volume in treated versus control mice against human Non-Small-Cell tumor xenograft at a oral dose of 15 mg/kg; assay type: functional; conditions: Mus musculus
Summary of the method: (§6)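 Nude athymic CD1 mice, 8–10 weeks old, with human lung tumor fragments implanted s.c. in both flanks. Oral dosing in 10 mL/kg, q4dx4, started when tumors were visible but not measurable. Tumor volume = d²×D/2 from caliper diameters. Percent inhibition of treated versus control volume taken 7–10 days after the last dose. Volumes compared by Student's t test, P<0.05.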

[15] = Log 10 cell kill induced in mice bearing lung carcinoma LX-1 at a oral dose of 15 mg/kg; assay type: functional, Mus musculus; summary of the method: as §5
[16] = tested on: Homo sapiens; test: Percentage inhibition of tumor volume in treated versus control mice against human Non-Small-Cell tumor xenograft at a oral dose of 5 mg/kg; assay type: functional; summary of the method: as §6
[17] = tested on: NCI-H460; test: (§7) No. of dead mice/ total No. of mice with human Non-Small-Cell tumor xenograft at a oral dose of 9 mg/kg; assay type: ADME, organism-based; set-up: dose 9 mg/kg, route oral; conditions: in vivo; summary of the method: as §2
[18] = as §7; assay type: ADME, organism-based; set-up: dose 9 mg/kg, route oral; conditions: in vivo; summary of the method: as §2
[19] = tested on: NCI-H460; test: Percentage inhibition of tumor volume in treated versus control mice against human Non-Small-Cell tumor xenograft at a oral dose of 9 mg/kg; assay type: functional; conditions: Mus musculus; summary of the method: as §6
[20] = tested on: NCI-H460; test: Percentage of body weight loss of CD1 mice after treatment with compound; assay type: functional, Homo sapiens; summary of the method: as §4
[21] = Percentage inhibition of tumor volume in treated versus control mice bearing lung carcinoma LX-1 at a oral dose of 15 mg/kg; assay type: functional; conditions: Mus musculus; summary of the method: as §6

SMILES: CC[C@@]1(O)C(=O)OCc2c1cc1n(c2=O)Cc2c(/C=N/OC(C)(C)C)c3ccccc3[n+]([O-])c2-1
- IC50 [1]: 70 nM

SMILES: CC[C@@]1(O)C(=O)OCc2c1cc1n(c2=O)Cc2c-1nc1ccccc1c2/C(C)=N/OCc1ccccc1
- IC50 [1]: 130 nM

SMILES: CC[C@@]1(O)C(=O)OCc2c1cc1n(c2=O)Cc2c-1nc1ccccc1c2/C=N/OCc1ccncc1
- IC50 [1]: 30 nM

SMILES: CC[C@@]1(O)C(=O)OCc2c1cc1n(c2=O)Cc2c-1nc1ccccc1c2/C=N/OCc1ncc[nH]1
- IC50 [1]: 210 nM

SMILES: CC[C@@]1(O)C(=O)OCc2c1cc1n(c2=O)Cc2c-1nc1ccccc1c2/C=N/OCCN
- IC50 [1]: 490 nM

SMILES: CC[C@@]1(O)C(=O)OCc2c1cc1n(c2=O)Cc2c-1nc1ccccc1c2/C=N/OCc1c(F)c(F)c(F)c(F)c1F
- IC50 [1]: 28 nM

SMILES: CC[C@@]1(O)C(=O)OCc2c1cc1n(c2=O)Cc2c-1nc1ccc(O)cc1c2/C=N/OC(C)(C)C
- IC50 [1]: 130 nM

SMILES: CC[C@@]1(O)C(=O)OCc2c1cc1n(c2=O)Cc2c(/C=N/OC)c3ccccc3[n+]([O-])c2-1
- IC50 [1]: 2400 nM

SMILES: CCc1c2c(nc3ccc(O)cc13)-c1cc3c(c(=O)n1C2)COC(=O)[C@]3(O)CC [7-ETHYL-10-HYDROXYCAMPTOTHECIN]
- IC50 [1]: 80 nM

SMILES: C=CCO/N=C/c1c2c(nc3ccccc13)-c1cc3c(c(=O)n1C2)COC(=O)[C@]3(O)CC
- IC50 [1]: 60 nM

SMILES: CC[C@@]1(O)C(=O)OCc2c1cc1n(c2=O)Cc2c-1nc1ccccc1c2/C=N/O
- IC50 [1]: 32 nM

SMILES: CC[C@@]1(O)C(=O)OCc2c1cc1n(c2=O)Cc2c-1nc1ccccc1c2/C=N/OCCC1CCCN(C)C1 (some centres undefined)
- IC50 [1]: 100 nM

SMILES: CC[C@@]1(O)C(=O)OCc2c1cc1n(c2=O)Cc2c-1nc1ccccc1c2/C=N/OC(c1ccccc1)(c1ccccc1)c1ccccc1
- IC50 [1]: 1450 nM

SMILES: CC[C@@]1(O)C(=O)OCc2c1cc1n(c2=O)Cc2c-1nc1ccc(OC)cc1c2/C=N/OC(C)(C)C
- IC50 [1]: 70 nM

SMILES: CC[C@@]1(O)C(=O)OCc2c1cc1n(c2=O)Cc2c-1nc1ccccc1c2/C=N/OC
- IC50 [1]: 40 nM

SMILES: CC[C@@]1(O)C(=O)OCc2c1cc1n(c2=O)Cc2c-1nc1ccccc1c2/C=N/OCC(=O)O
- IC50 [1]: 2330 nM

SMILES: CC[C@@]1(O)C(=O)OCc2c1cc1n(c2=O)Cc2c-1nc1ccc(O)cc1c2/C=N/OC
- IC50 [1]: 200 nM

SMILES: CC[C@@]1(O)C(=O)OCc2c1cc1n(c2=O)Cc2c-1nc1ccccc1c2/C=N/OC[C@H]1O[C@@H]2OC(C)(C)O[C@@H]2[C@H]2OC(C)(C)O[C@H]21
- IC50 [1]: 360 nM

SMILES: CC[C@@]1(O)C(=O)OCc2c1cc1n(c2=O)Cc2c-1nc1ccccc1c2/C=N/OCc1ccc([N+](=O)[O-])cc1
- IC50 [1]: 17 nM

SMILES: CC[C@@]1(O)C(=O)OCc2c1cc1n(c2=O)Cc2c-1nc1ccccc1c2/C=N/OCC1O[C@H](O)C(O)[C@H](O)[C@H]1O (some centres undefined)
- IC50 [1]: 32000 nM

SMILES: CC[C@@]1(O)C(=O)OCc2c1cc1n(c2=O)Cc2c-1nc1ccccc1c2/C=N/OC(=O)c1ccccc1
- IC50 [1]: 1770 nM

SMILES: CC[C@@]1(O)C(=O)OCc2c1cc1n(c2=O)Cc2c-1nc1ccccc1c2/C=N/OCC(=O)NCCCNS(=O)(=O)c1ccccc1[N+](=O)[O-]
- IC50 [1]: 3000 nM

SMILES: CC[C@@]1(O)C(=O)OCc2c1cc1n(c2=O)Cc2c-1nc1ccccc1c2/C=N/OCc1ccc(C)cc1
- IC50 [1]: 20 nM

SMILES: CC[C@@]1(O)C(=O)OCc2c1cc1n(c2=O)Cc2c-1nc1ccccc1c2/C=N/OCc1ccc(N)cc1
- IC50 [1]: 25 nM

SMILES: CC[C@@]1(O)C(=O)OCc2c1cc1n(c2=O)Cc2c-1nc1ccccc1c2/C=N/OCC(=O)NCCCNC(=O)OC(C)(C)C
- IC50 [1]: 1700 nM

SMILES: CC[C@@]1(O)C(=O)OCc2c1cc1n(c2=O)Cc2c-1nc1ccccc1c2/C=N/OCC(=O)NCCCN
- IC50 [1]: 5200 nM

SMILES: CC[C@@]1(O)C(=O)OCc2c1cc1n(c2=O)Cc2c-1nc1ccccc1c2/C=N/OCCN1CCOCC1
- IC50 [1]: 80 nM

SMILES: CC[C@@]1(O)C(=O)OCc2c1cc1n(c2=O)Cc2c-1nc1ccccc1c2/C=N/OCc1c2ccccc2cc2ccccc12
- IC50 [1]: 190 nM

SMILES: CC[C@@]1(O)C(=O)OCc2c1cc1n(c2=O)Cc2c-1nc1ccccc1c2/C=N/OC(C)(C)CO
- IC50 [1]: 340 nM

SMILES: CC[C@@]1(O)C(=O)OCc2c1cc1n(c2=O)Cc2cc3c(CN(C)C)c(O)ccc3nc2-1 [TOPOTECAN]
- CR [2]: 4
- IC50 [1]: 1380 nM
- Toxicity [3]: 0
- LCK [4]: 2.1
- BWL [5]: 8%
- Toxicity [6]: 0
- LCK [7]: 1.3
- BWL [8]: 0%
- LCK [9]: 1.7
- CR [10]: 0
- CR [11]: 0
- BWL [12]: 6%
- CR [13]: 0
- inhibition in vivo at 15 mg/kg [14]: 98%
- LCK [15]: 3.7
- inhibition in vivo at 5 mg/kg [16]: 80%
- Toxicity [17]: 0
- Toxicity [18]: 0
- inhibition in vivo at 9 mg/kg [19]: 91%
- BWL [20]: 0%
- inhibition in vivo at 15 mg/kg [21]: 99%

SMILES: CC[C@@]1(O)C(=O)OCc2c1cc1n(c2=O)Cc2c-1nc1ccccc1c2/C(=N/O)c1ccccc1
- IC50 [1]: 5130 nM

SMILES: CC[C@@]1(O)C(=O)OCc2c1cc1n(c2=O)Cc2c-1nc1ccccc1c2/C=N/OCc1ccccc1
- IC50 [1]: 30 nM

SMILES: CC[C@@]1(O)C(=O)OCc2c1cc1n(c2=O)Cc2c-1nc1ccccc1c2/C=N/OCC1CO1 (some centres undefined)
- IC50 [1]: 20 nM

SMILES: CC[C@@]1(O)C(=O)OCc2c1cc1n(c2=O)Cc2c-1nc1ccccc1c2/C=N/OC(C)(C)C(=O)O
- IC50 [1]: 48000 nM

SMILES: CC[C@@]1(O)C(=O)OCc2c1cc1n(c2=O)Cc2c-1nc1ccccc1c2/C=N/Oc1ccccc1
- IC50 [1]: 160 nM

SMILES: CC[C@@]1(O)C(=O)OCc2c1cc1n(c2=O)Cc2c-1nc1ccccc1c2/C=N/OCc1ccc(-c2ccccc2)cc1
- IC50 [1]: 280 nM

SMILES: CC[C@@]1(O)C(=O)OCc2c1cc1n(c2=O)Cc2c-1nc1ccccc1c2/C=N/OCCN(C)C
- IC50 [1]: 300 nM

SMILES: CC[C@@]1(O)C(=O)OCc2c1cc1n(c2=O)Cc2c-1nc1ccccc1c2/C=N/OC(C)(C)C(=O)OC(C)(C)C
- IC50 [1]: 140 nM

SMILES: CC[C@@]1(O)C(=O)OCc2c1cc1n(c2=O)Cc2cc3ccccc3nc2-1 [CAMPTOTHECIN]
- IC50 [1]: 330 nM
